Test results reported in ChEMBL document CHEMBL1139130, “New C-5 substituted pyrrolotriazine dual inhibitors of EGFR and HER2 protein tyrosine kinases” (Bioorg Med Chem Lett, 2007).
Values belong to the compound of their own block, whether it stands above or below them.

Columns and labels:
A2780 = assay: Antiproliferative activity against human A2780 cells; type: functional, cell-based
NCI-N87 [1] = assay: Antiproliferative activity against human N87 cells; type: functional, cell-based
[2] = target: T1, Receptor tyrosine-protein kinase erbB-2 (Homo sapiens, UniProt P04626); assay: Inhibition of human recombinant cytoplasmic HER2 kinase expressed in Sf9 cells
[3] = target: Epidermal growth factor receptor (Homo sapiens, UniProt P00533)
Liver = assay: Metabolic stability in mouse liver microsomes assessed as rate of metabolism per mg protein at 3 uM after 10 mins; type: ADME, Microsome
Method in brief: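 Test compound at 3 µM incubated 10 min with mouse liver microsomes plus NADPH. Rate of metabolism expressed as nmol min⁻¹ mg protein⁻¹.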

[4] = target: T1, Receptor tyrosine-protein kinase erbB-2; assay: Inhibition of HER2 phosphorylation in human N87 cells; type: cell-based; details: NCI-N87
Method in brief: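 N87 human gastric carcinoma cells, which overexpress EGFR and HER2, were exposed to a range of compound concentrations for 1 h. Cell lysates were then Western blotted with anti-phosphotyrosine and anti-HER2 antibodies to follow HER2 phosphorylation.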

[5] = target: Hepatocyte growth factor receptor (Homo sapiens, UniProt P08581); assay: Inhibition of Met kinase
Method in brief: (§1)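 Kinase panel values are IC50s reported as the mean of at least three determinations, with variability around the mean under 15%.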

[6] = target: Tyrosine-protein kinase Lck (Homo sapiens, UniProt P06239); assay: Inhibition of LCK kinase
Method in brief: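 IC50 is the mean of at least three determinations, with variability around the mean below 15%.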

[7] = target: Vascular endothelial growth factor receptor 2 (Homo sapiens, UniProt P35968); assay: Inhibition of VEGFR2; method in brief: as §1
MAP kinase p38 = MAP kinase p38 (Homo sapiens, UniProt O15264+Q15759+Q16539+P53778); assay: Inhibition of p38 kinase; type: protein assay; method in brief: as §1
[8] = Inhibition of PKA; parameters: species or system Homo sapiens
Method in brief: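 IC50 values are means of at least three determinations, with variability around the mean under 15%.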

[9] = Antitumor activity against human GEO cells xenografted athymic mouse at 30 mg/kg, sc QD for 21 days; type: functional; details: po, 504 h, read-out: TGI, in the assay text read “po QD” for “sc QD”
Method in brief: (§2)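 Tumor cells were implanted subcutaneously in athymic mice and staged to about 100 mg before dosing, with drug given orally. […] Probability was assessed for median tumor weight at the end of treatment.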

[10] = Antitumor activity against human GEO cells xenografted athymic mouse at 60 mg/kg, sc QD for 21 days; type: functional; details: po, 504 h, read-out: TGI, in the assay text read “po QD” for “sc QD”; method in brief: as §2
[11] = Antitumor activity against human GEO cells xenografted athymic mouse at 120 mg/kg, sc QD for 21 days; type: functional; details: po, 504 h, read-out: TGI, in the assay text read “po QD” for “sc QD”; method in brief: as §2
[12] = Antitumor activity against human GEO cells xenografted athymic mouse at 240 mg/kg, sc QD for 21 days; type: functional; details: po, 504 h, read-out: TGI, in the assay text read “po QD” for “sc QD”; method in brief: as §2
NCI-N87 [13] = assay: Antitumor activity against human N87 cells xenografted athymic mouse at 30 mg/kg, sc QD for 14 days; type: functional; details: NCI-N87, po, 336 h, read-out: TGI, in the assay text read “po QD” for “sc QD”; method in brief: as §2
NCI-N87 [14] = assay: Antitumor activity against human N87 cells xenografted athymic mouse at 60 mg/kg, sc QD for 14 days; type: functional; details: NCI-N87, po, 336 h, read-out: TGI, in the assay text read “po QD” for “sc QD”; method in brief: as §2
NCI-N87 [15] = assay: Antitumor activity against human N87 cells xenografted athymic mouse at 120 mg/kg, sc QD for 14 days; type: functional; details: NCI-N87, po, 336 h, read-out: TGI, in the assay text read “po QD” for “sc QD”; method in brief: as §2
NCI-N87 [16] = assay: Antitumor activity against human N87 cells xenografted athymic mouse at 240 mg/kg, sc QD for 14 days; type: functional; details: NCI-N87, po, 336 h, read-out: TGI, in the assay text read “po QD” for “sc QD”; method in brief: as §2
[17] = Permeability across Caco-2 cell membrane; type: ADME, cell-based; details: human, read-out: permeability
[18] = Fraction unbound (%) ligand in mouse serum at 10 uM by equilibrium dialysis; type: ADME, cell-free, Plasma
Mus musculus [19] = assay: AUC in BALB/C mouse at 50 mg/kg, po after 4 hrs; type: ADME, organism-based, Plasma; parameters: time < 4 hr, dose 50 mg/kg, route oral; details: in vivo
Method in brief: (§3)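 Single oral 50 mg/kg dose in male Balb/C mice. AUC taken over 4 h, and plasma concentration measured at 4 h.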

[20] = Plasma concentration in BALB/C mouse at 50 mg/kg, po after 4 hrs; type: ADME, organism-based; parameters: dose 50 mg/kg, route oral; method in brief: as §3
Mus musculus [21] = assay: Toxicity in mouse at 240 mg/kg, po; details: in vivo
Mus musculus [22] = assay: Toxicity in mouse assessed as wieght loss at 240 mg/kg, po; details: in vivo

T1 sequence (P04626 whole entry): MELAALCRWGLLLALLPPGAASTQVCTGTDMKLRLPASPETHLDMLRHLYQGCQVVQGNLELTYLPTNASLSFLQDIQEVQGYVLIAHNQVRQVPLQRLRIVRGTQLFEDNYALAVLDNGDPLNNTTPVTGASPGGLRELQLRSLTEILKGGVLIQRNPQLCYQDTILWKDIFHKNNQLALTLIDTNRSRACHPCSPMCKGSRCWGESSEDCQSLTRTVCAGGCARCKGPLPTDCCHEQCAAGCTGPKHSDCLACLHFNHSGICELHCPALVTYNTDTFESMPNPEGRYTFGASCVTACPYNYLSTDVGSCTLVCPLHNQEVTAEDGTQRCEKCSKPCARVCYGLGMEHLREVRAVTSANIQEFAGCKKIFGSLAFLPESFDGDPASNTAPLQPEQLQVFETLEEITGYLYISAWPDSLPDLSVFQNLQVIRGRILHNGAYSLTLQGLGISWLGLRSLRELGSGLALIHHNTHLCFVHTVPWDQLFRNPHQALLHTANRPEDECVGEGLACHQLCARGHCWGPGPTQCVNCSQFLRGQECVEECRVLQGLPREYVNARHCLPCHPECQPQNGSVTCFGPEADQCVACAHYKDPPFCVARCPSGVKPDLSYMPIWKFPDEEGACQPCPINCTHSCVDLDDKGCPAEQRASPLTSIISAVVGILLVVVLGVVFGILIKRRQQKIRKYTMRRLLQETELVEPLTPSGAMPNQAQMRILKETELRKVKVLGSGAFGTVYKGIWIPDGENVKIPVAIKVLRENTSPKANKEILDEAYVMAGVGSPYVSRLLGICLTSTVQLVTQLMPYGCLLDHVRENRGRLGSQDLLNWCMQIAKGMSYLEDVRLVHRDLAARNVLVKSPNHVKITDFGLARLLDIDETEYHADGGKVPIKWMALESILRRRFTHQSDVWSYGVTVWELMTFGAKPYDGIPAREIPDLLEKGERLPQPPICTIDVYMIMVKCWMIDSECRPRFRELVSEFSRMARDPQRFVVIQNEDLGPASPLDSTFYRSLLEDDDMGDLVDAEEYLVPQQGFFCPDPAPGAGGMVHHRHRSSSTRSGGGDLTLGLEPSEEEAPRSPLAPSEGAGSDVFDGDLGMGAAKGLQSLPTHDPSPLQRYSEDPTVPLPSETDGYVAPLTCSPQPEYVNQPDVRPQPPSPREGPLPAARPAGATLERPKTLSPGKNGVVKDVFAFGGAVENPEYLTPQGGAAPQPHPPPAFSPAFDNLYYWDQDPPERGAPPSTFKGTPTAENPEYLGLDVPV
Chain of Epidermal growth factor receptor (P00533 whole entry): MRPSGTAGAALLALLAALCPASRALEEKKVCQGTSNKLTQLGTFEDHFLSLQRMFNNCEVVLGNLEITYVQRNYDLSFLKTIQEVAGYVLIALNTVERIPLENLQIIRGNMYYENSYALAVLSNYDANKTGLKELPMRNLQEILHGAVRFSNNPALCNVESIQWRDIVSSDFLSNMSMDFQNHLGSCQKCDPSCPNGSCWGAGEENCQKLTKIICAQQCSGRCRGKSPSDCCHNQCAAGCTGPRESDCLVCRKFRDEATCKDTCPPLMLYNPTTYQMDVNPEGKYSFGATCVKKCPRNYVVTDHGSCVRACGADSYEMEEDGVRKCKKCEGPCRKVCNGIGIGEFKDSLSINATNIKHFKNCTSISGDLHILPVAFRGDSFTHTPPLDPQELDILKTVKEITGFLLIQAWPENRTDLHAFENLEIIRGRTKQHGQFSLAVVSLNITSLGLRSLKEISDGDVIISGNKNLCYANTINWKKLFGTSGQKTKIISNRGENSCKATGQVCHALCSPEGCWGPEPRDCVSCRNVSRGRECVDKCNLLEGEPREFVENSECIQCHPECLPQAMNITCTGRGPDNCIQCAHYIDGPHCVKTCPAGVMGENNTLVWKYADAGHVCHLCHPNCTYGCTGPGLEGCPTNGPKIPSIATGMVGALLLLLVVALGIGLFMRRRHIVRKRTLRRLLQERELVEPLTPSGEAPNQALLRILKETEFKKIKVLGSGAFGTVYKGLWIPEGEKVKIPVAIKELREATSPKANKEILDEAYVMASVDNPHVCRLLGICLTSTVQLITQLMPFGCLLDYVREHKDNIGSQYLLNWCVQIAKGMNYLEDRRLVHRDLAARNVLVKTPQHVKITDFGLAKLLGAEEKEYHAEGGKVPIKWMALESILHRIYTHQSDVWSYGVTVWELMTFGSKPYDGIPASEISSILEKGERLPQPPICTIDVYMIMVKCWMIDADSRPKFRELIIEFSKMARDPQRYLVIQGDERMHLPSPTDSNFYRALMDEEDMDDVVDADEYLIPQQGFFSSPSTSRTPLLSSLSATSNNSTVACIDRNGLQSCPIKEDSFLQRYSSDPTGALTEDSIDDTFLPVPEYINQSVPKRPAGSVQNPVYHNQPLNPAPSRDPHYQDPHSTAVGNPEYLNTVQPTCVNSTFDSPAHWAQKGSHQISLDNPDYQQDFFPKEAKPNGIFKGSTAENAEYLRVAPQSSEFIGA
Chain of Hepatocyte growth factor receptor (P08581 whole entry): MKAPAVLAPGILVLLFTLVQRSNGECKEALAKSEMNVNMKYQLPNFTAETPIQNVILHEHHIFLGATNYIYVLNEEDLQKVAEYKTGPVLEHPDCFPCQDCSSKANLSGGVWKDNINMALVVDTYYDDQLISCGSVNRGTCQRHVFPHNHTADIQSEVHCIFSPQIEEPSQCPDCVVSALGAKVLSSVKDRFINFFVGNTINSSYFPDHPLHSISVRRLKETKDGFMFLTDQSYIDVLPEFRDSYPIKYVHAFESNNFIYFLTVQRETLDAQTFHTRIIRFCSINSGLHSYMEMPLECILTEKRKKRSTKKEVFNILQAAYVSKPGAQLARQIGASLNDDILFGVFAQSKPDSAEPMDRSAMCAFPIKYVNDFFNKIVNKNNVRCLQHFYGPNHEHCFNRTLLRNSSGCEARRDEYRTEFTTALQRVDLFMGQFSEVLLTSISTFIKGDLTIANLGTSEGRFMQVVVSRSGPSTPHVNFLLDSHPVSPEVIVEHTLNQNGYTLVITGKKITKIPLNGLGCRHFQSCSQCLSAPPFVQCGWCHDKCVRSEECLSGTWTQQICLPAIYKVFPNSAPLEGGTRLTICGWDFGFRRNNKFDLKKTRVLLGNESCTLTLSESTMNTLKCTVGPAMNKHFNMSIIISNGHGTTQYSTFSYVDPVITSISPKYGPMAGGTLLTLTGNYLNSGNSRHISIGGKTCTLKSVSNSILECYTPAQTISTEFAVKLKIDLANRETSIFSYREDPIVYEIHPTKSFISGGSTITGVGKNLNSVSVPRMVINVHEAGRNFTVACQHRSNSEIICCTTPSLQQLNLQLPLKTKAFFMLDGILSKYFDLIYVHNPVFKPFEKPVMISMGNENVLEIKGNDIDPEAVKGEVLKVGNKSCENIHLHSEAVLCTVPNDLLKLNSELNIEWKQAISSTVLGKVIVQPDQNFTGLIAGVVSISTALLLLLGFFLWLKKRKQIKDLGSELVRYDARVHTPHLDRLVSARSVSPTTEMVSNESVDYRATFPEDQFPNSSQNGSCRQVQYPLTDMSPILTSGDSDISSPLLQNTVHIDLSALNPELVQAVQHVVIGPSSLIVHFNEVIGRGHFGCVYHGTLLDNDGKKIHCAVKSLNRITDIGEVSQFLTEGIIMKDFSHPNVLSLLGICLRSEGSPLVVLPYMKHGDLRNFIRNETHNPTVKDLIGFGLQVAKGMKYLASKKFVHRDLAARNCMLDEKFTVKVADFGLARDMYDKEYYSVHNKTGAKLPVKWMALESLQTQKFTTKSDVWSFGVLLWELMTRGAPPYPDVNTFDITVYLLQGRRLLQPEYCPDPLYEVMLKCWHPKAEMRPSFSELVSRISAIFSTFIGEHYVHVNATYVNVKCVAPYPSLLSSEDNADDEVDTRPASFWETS
Chain of Tyrosine-protein kinase Lck (P06239 whole entry): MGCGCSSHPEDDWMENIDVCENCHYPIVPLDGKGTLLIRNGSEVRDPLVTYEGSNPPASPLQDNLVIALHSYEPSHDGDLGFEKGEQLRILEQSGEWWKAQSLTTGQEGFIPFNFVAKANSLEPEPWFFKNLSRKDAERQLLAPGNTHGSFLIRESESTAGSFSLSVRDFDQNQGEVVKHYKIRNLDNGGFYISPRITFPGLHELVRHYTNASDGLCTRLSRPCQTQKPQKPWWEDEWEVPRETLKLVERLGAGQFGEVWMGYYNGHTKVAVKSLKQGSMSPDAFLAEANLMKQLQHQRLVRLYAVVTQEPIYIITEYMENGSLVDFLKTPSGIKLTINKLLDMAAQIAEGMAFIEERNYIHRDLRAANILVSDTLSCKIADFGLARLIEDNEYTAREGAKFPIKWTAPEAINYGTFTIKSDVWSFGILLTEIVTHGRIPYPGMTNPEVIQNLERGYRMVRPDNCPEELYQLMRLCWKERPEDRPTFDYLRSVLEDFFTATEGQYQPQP

SMILES: C[C@@H](c1ccccc1)n1ncc2cc(Nc3ncnn4ccc(COC[C@@H]5CNCCO5)c34)ccc21
IC50 [2]: 0.85 µM | IC50 (NCI-N87 [1]): 2.2 µM | IC50 [3]: 0.69 µM

SMILES: Cc1ccn2ncnc(Nc3ccc4c(cnn4Cc4ccccn4)c3)c12
IC50 [2]: 0.31 µM | IC50 [3]: 0.2 µM

SMILES: Cc1ccn2ncnc(Nc3ccc4[nH]ncc4c3)c12
IC50 [2]: > 1 µM | IC50 [3]: 0.21 µM

SMILES: Cc1ccn2ncnc(Nc3ccc4c(cnn4Cc4ccccc4)c3)c12
IC50 [2]: 0.11 µM | IC50 [3]: 0.086 µM

SMILES: Cc1ccn2ncnc(Nc3ccc4c(cnn4Cc4cccnc4)c3)c12
IC50 [2]: 0.25 µM | IC50 [3]: 1.8 µM

SMILES: Cc1ccn2ncnc(Nc3ccc(OCc4cccc(F)c4)c(Cl)c3)c12
IC50 [2]: 0.43 µM | IC50 [3]: 0.25 µM

SMILES: c1ccc(Cn2ncc3cc(Nc4ncnn5ccc(COC[C@@H]6CNCCO6)c45)ccc32)nc1
IC50 [2]: 0.38 µM | IC50 (NCI-N87 [1]): 0.24 µM | IC50 [3]: 0.5 µM

SMILES: COc1cn2ncnc(Nc3ccc4c(cnn4Cc4cccc(F)c4)c3)c2c1COC[C@@H]1CNCCO1
IC50 [2]: 0.25 µM | IC50 (NCI-N87 [1]): 3.4 µM | IC50 [3]: 0.43 µM

More lines, main results first:

IC50 (A2780): 8.3 µM
SMILES: NCCOCc1ccn2ncnc(Nc3ccc4c(cnn4Cc4cccc(F)c4)c3)c12
IC50 (NCI-N87 [1]): 1.7 µM

IC50 [2]: 0.055 µM | IC50 (A2780): 8.7 µM | Stability (Liver): 0.07 nmol/min/mg | Activity [4]: Dose-dependent effect | IC50 [5]: 6.5 µM | IC50 [6]: > 5 µM | IC50 [7]: > 10 µM | IC50 (MAP kinase p38): > 50 µM | IC50 [8]: > 50 µM | Papp [17]: 6.4 ×10⁻⁶ cm/s | fraction unbound at 10 µM [18]: 0.026 | AUC (Mus musculus [19]): 29 µM·h | concentration at 4 h [20]: 5.8 µM | IC50 [3]: 0.061 µM
SMILES: Fc1cccc(Cn2ncc3cc(Nc4ncnn5ccc(COC[C@@H]6CNCCO6)c45)ccc32)c1
inhibition in vivo at 30 mg/kg [9]: 21% | inhibition in vivo at 60 mg/kg [10]: 55% | inhibition in vivo at 120 mg/kg [11]: 71% | inhibition in vivo at 240 mg/kg [12]: 91% | inhibition in vivo at 30 mg/kg (NCI-N87 [13]): 28% | inhibition in vivo at 60 mg/kg (NCI-N87 [14]): 51% | inhibition in vivo at 120 mg/kg (NCI-N87 [15]): 70% | inhibition in vivo at 240 mg/kg (NCI-N87 [16]): 111% | IC50 (NCI-N87 [1]): 0.083 µM | Activity (Mus musculus [21]): Non-toxic | Activity (Mus musculus [22]): Non-toxic

IC50 [2]: 0.41 µM | IC50 [3]: 0.81 µM
SMILES: c1cncc(Cn2ncc3cc(Nc4ncnn5ccc(COC[C@@H]6CNCCO6)c45)ccc32)c1
IC50 (NCI-N87 [1]): 0.55 µM

IC50 [2]: 0.018 µM | IC50 (A2780): > 10 µM | IC50 [3]: 0.03 µM
SMILES: O=C(O)COCc1ccn2ncnc(Nc3ccc4c(cnn4Cc4cccc(F)c4)c3)c12
IC50 (NCI-N87 [1]): > 10 µM

IC50 [2]: 0.12 µM | IC50 (A2780): 4.9 µM | IC50 [3]: 0.13 µM
SMILES: Fc1cccc(Cn2ncc3cc(Nc4ncnn5ccc(COCC6CCNCC6)c45)ccc32)c1
IC50 (NCI-N87 [1]): 0.72 µM

IC50 [2]: 0.13 µM | IC50 [3]: 0.16 µM
SMILES: NCCCCOCc1ccn2ncnc(Nc3ccc4c(cnn4Cc4cccc(F)c4)c3)c12

IC50 [2]: 0.06 µM | IC50 (A2780): > 10 µM | IC50 [3]: 0.083 µM
SMILES: Fc1cccc(Cn2ncc3cc(Nc4ncnn5ccc(COC[C@H]6CNCCO6)c45)ccc32)c1
IC50 (NCI-N87 [1]): 0.13 µM

IC50 [2]: 0.59 µM | IC50 (A2780): > 10 µM | IC50 [3]: 0.64 µM
SMILES: Fc1cccc(Cn2ncc3cc(Nc4ncnn5ccc(COC[C@@H]6COCCN6)c45)ccc32)c1
IC50 (NCI-N87 [1]): 3 µM
